High-throughput results (PubChem)
SIRT5 block – sirtuin-5 (human) deacylase inhibition | Q9NXA8 | Purified SirT5, succinyl-peptide AMC, trypsin-coupled fluorescence | inhibition, % at 15 µM | actives 1.1% (n = 330,000) | AID 652115; in the data active means inhibition above about 15%
Target sequence (Q9NXA8 whole entry, looked up): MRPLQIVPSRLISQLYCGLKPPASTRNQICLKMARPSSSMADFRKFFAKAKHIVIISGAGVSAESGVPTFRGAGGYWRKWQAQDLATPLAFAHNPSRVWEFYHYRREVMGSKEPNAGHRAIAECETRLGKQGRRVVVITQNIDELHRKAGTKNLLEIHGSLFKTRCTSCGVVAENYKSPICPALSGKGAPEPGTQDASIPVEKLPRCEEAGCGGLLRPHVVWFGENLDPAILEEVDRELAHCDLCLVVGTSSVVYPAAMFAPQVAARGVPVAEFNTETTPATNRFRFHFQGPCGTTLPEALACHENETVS
Ecoli rRNA inh – inhibits bacterial ribosomal RNA function over humanized ribosomes; E. coli WT GFP vs humanized-ribosome RFP mutants, fluorescence, 24 h; hits give low values; DMSO median 0, no signal -100; GFP signal change (wild-type ribosome), % (concentration not given with the values); actives 1.6% (n = 350,000);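 active means significant combined selectivity score with lowered wild-type GFP, culture density cut under 30%, mutant RFP and density less affected; inactive means any of these conditions unmet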
S100A4 inh HTS – inhibitors of human S100A4 binding to myosin IIA peptide | actives 0.14% (n = 360,000) | S100A4/TAMRA-MyoIIA peptide fluorescence polarization | inhibition, % at 10.7 µM;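 active means mean inhibition of at least 70% across replicates, with every replicate also reaching that level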
Target sequence (P26447 whole entry, looked up): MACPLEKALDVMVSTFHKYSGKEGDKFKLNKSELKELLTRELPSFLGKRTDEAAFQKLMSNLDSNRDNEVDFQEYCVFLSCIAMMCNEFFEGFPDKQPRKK
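Test system – S100A4 monomer (human) · Compound – single-point compound testing · Schedule – 5 min incubation before reading · Probe or stimulus – TAMRA-labelled myosin IIA heavy-chain peptide probe, 5 nM · Benchmarks – neutral control DMSO, positive control TFP · Medium – Calcium-containing HEPES buffer, pH 7.2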
PGC1a acetyl inh – modulators of PGC1a acetylation; inhibition, % at 15.6 µM; AID 651687; U2OS PGC1a acetylation, AlphaScreen anti-acetyl-lysine; with virally co-expressed GCN5 acetyltransferase; actives 0.17% (n = 350,000);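 active means every replicate shows inhibition of at least 40%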
Cneo AK release – Cryptococcus neoformans lysis via adenylate kinase release; C. neoformans lysis, adenylate kinase release luminescence, 4 h; normalised: neutral wells 0, clomiphene wells 100; actives 0.2% (n = 360,000); lysis activity, % at 15 µM;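 active means mean lysis activity across replicates of at least 80%, whatever share of replicates individually reach that level; inactive means mean lysis activity below 80%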
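Assay system: C. neoformans cells. Amount: yeast cell density of 5 × 10^6 cells/mL. Technique: AK luminescence. Buffer or medium: YPD. Times: static 4 h at 37 °C with compound, 1 h detection. Dosing: single-point compound dose. Read-out: lysis from increased AK signal.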
C2C12 statin – suppression of simvastatin myotoxicity; actives 0.78% (n = 330,000); AID 602340; C2C12 myotubes + simvastatin, ATP luminescence, 48 h; scaled: DMSO 0, geranylgeraniol control 100; rescue of ATP level, % at 7.49 µM;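 active means mean ATP rescue above about 67%, or every replicate alone reaching that limit, limit read from the data, passing the limit was not always enough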;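 further: myotubes were challenged with 10 µM simvastatin during compound exposure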
Hits are given with their value; - = inactive; . = not tested or not shown; ! = not confirmed by another sample. An excerpt weighted towards active compounds, which were near 3% of everything screened.

SMILES | SIRT5 block | Ecoli rRNA inh | S100A4 inh HTS | PGC1a acetyl inh | Cneo AK release | C2C12 statin
CC(C)CCn1c(=O)c2ccccc2n2c(CN3C(=O)NC4(CCC(C)CC4)C3=O)nnc12 (stereo not drawn) | . | . | . | - | - | 93.0
C=CCn1c(SCC(=O)NCc2ccco2)nc2ccccc2c1=O | - | - | - | - | . | .
Fc1ccc(NC(=S)Nc2ccccc2N2CCOCC2)cc1Cl | - | -26.8 | - | - | . | .
O=C(CN1CCOCC1)NCC[C@H]1CC[C@@H](NC(=O)Nc2ccccc2)[C@@H](CO)O1 | - | - | - | - | - | -
CNC[C@H]1Oc2ccc(NC(=O)C3CC3)cc2C(=O)N([C@@H](C)CO)C[C@H]1C | - | - | - | - | - | -
O=C(NNC(=O)C12CC3CC(CC(C3)C1)C2)c1ccccn1 | - | -43 | - | - | - | .
O=C(NC[C@@H]1[C@H](c2ccccc2)[C@H](CO)N1C(=O)Cc1cccnc1)C1CC1 | - | - | - | - | - | -
O=C(c1cnccn1)N1CC(=O)N2[C@@H](CO)[C@H](c3ccc(-c4ccc(F)cc4)cc3)[C@@H]2C1 | - | - | - | - | . | .
CC(=O)Nc1cc(OC(C)=O)c2nonc2c1OC(C)=O | . | . | . | 44.2 | - | -
CCOC(=O)c1c(C)c(C(=O)Nc2ccc(N(C)C)cc2)c(C)n1CC | - | -16 | - | - | - | -
CC1CCC(C(C)C)C(OC(=O)Cn2c(-c3ccccc3)[n+](C)c3ccccc32)C1 (stereo not drawn) | 18.8! | -50.9! | - | - | - | .
O=C(NC(=S)NCc1ccco1)c1ccc([N+](=O)[O-])cc1 | . | -5.5 | - | . | . | .
COC(=O)C1(Cc2ccccc2)NC(c2ccc(F)cc2)C2C(=O)N(C)C(=O)C21 (stereo not drawn) | . | . | . | - | - | -
CCCC#Cc1cnc2c(c1)C(=O)N([C@@H](C)CO)C[C@@H](C)[C@H](CN(C)C(=O)c1cccnc1)O2 | - | - | - | - | - | -
O=C(C[C@H]1CC[C@H](NC(=O)c2ccc3c(c2)OCO3)[C@@H](CO)O1)NCc1ccc(Cl)cc1 | - | - | - | - | - | -
CC(Sc1nc2ccccc2n1C)C(=O)Nc1ccc(N2CCOCC2)cc1 (stereo not drawn) | . | -23 | - | - | . | .
CCCC(=O)Nc1ccc2c(c1)C(=O)N(C)C[C@@H](OC)[C@@H](C)CN(Cc1ccncc1)[C@H](C)CO2 | . | - | . | - | . | -
C[C@@H]1CCCCO[C@H](CN(C)Cc2ccncc2)[C@H](C)CN([C@@H](C)CO)C(=O)c2cc(NS(=O)(=O)c3ccc(F)cc3)ccc2O1 | - | - | - | - | - | .
O=C(Nc1ccccc1)N1CCCCN2[C@H](CO)[C@H](c3ccc(C4=CCCCC4)cc3)[C@@H]2C1 | - | - | - | - | - | -
O=C(NCCN1CCOCC1)c1ccc2c(c1)N(Cc1cccc(F)c1)C(=O)c1ccccc1S2 | - | - | - | - | . | -
CN(c1ccccc1C(=O)N1CCCC1)S(C)(=O)=O | . | . | . | - | - | 99.7
O=C(N[C@@H](Cc1cccnc1)C(=O)N1CCC[C@H]1C(=O)NCCc1ccccc1Cl)c1cccs1 | - | -17 | - | . | . | .
CN(C)S(=O)(=O)Oc1ccsc1C(=O)Nc1ccccc1Cl | . | . | . | - | - | -
O=C(CN1CCOCC1)Nc1cc(C(F)(F)F)ccc1Cl | - | - | - | - | - | -
COc1ccc(/C=C/C(=O)NC(=S)NNC(=O)Cc2cccs2)cc1 | . | . | . | - | . | .
SMILES | SIRT5 block | Ecoli rRNA inh | S100A4 inh HTS | PGC1a acetyl inh | Cneo AK release | C2C12 statin
COc1ccccc1-c1ccc2c(c1)O[C@H](CN(C)CC1CC1)[C@H](C)CN([C@@H](C)CO)S2(=O)=O | . | - | . | - | . | -
C[C@@H]1CCCCO[C@H](CN(C)Cc2ccccc2)[C@H](C)CN([C@@H](C)CO)C(=O)c2cc(NS(=O)(=O)c3cccs3)ccc2O1 | - | - | - | - | 86.2 | .
C[C@@H]1CN([C@@H](C)CO)C(=O)c2cc(NC(=O)Nc3ccc4c(c3)OCO4)ccc2O[C@H]1CN(C)CC1CCCCC1 | . | - | . | . | . | .
COc1cc(C)cc(C(=O)C=Cc2ccccc2)c1O | . | -52.1 | - | - | - | -
CC(/C=C1\SC(=S)N(NC(=O)c2ccncc2)C1=O)=C\c1ccccc1 | . | -32 | - | - | - | -
O=C(CSc1ccc2c(c1)OCCO2)Nc1ccc(Br)cc1 | . | . | . | - | - | 102
C[C@@H]1CN([C@H](C)CO)C(=O)Cc2cc(NC(=O)Nc3ccccc3)ccc2O[C@H]1CN(C)S(=O)(=O)c1ccc(F)cc1 | - | - | - | - | - | -
CC1CN(CCOc2ccccc2-c2ccccc2)CC(C)O1 (stereo not drawn) | 31 | - | - | - | - | .
Cc1noc(C)c1NC(=O)Nc1ccc2c(c1)CC(=O)N([C@H](C)CO)C[C@H](C)[C@@H](CN(C)S(=O)(=O)c1c(C)noc1C)O2 | . | - | . | . | . | .
Cc1ccc(S(=O)(=O)N(C)C[C@H]2OCCCC[C@@H](C)Oc3ccc(NS(=O)(=O)c4c(C)noc4C)cc3C(=O)N([C@@H](C)CO)C[C@H]2C)cc1 | - | - | 94 | - | - | .
O=C(Cc1ccccn1)NCC[C@H]1CC[C@H](NC(=O)Nc2ccccc2)[C@H](CO)O1 | - | - | - | - | - | -
COc1cc(/C=C/C(=O)c2ccccc2O)cc(OC)c1OC | - | -16.9 | - | - | - | -
CC(=O)N1CC(=O)N2[C@@H](CO)[C@H](c3ccc(-c4ccc(C#N)cc4)cc3)[C@@H]2C1 | . | - | . | . | . | .
N#CC(=C1Nc2ccccc2N1)S(=O)(=O)c1ccccc1 | - | - | - | - | - | 108
Cc1nc(CN(C)Cc2nc(Cc3cccc(F)c3)no2)cs1 | 25.5 | - | - | . | - | -
Cc1ccc(S(=O)(=O)Nc2ccc3c(c2)C(=O)N([C@H](C)CO)C[C@@H](C)[C@H](CN(C)C(=O)Nc2ccc(F)cc2)OCCCC[C@H](C)O3)cc1 | 21.4 | - | - | - | - | .
O=C(CCn1c(SCC(=O)NCc2ccco2)nc2ccccc2c1=O)NCCc1ccccc1 | . | . | . | - | - | 102
